Reference: ChEMBL document CHEMBL3259650, “Synthesis of symmetrically substituted 3,3-dibenzyl-4-hydroxy-3,4-dihydro-1H-quinolin-2-ones, as novel quinoline derivatives with antibacterial activity” (Eur J Med Chem, 2014)
In brackets after ≈: the same amount, converted by molar mass. Activity calls are given as the source filed them. No cut-off for these calls is given here.

How the values were obtained:
Staphylococcus aureus [1] = assay: Antibacterial activity against Staphylococcus aureus ATCC 6538p; format: functional
How it was run: (§1)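 MIC determined by broth microdilution in casein soy broth (pH 7.3) at an inoculum of 10^5 CFU/mL, incubated 24 h at 37 C. Levofloxacin was the comparator and controls were run alongside. Samples were tested in quadruplicate.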

Shigella sonnei [2] = assay: Antibacterial activity against Shigella sonnei ATCC 15305 assessed as growth inhibition after 24 hrs by micro dilution method; format: functional; settings: ATCC 15305, 24 h; how it was run: as §1
Escherichia coli [3] = assay: Antibacterial activity against Escherichia coli ATCC 25922 assessed as growth inhibition after 24 hrs by micro dilution method; format: functional; settings: ATCC 25922, 24 h; how it was run: as §1
Enterococcus sp. [4] = assay: Antibacterial activity against Enterococcus sp. ATCC 6589 assessed as growth inhibition by measuring turbidity of medium at 3.12 ug/mL measured after 3 hrs by microplate reader analysis; format: functional, organism-based
How it was run: (§2)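 Overnight casein soy broth cultures (37 C) were centrifuged, resuspended in fresh medium and adjusted to about 5 10^7 cells/mL (OD620 0.2). Cells were grown in microplate wells to mid-log phase, then twofold serial dilutions of the test agents in fresh medium were added. OD620 was read every 15 min at 23 C for 10 h, with 30 s shaking between reads. Runs were in quadruplicate.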

Staphylococcus aureus [5] = assay: Antibacterial activity against Staphylococcus aureus ATCC 6538p assessed as growth inhibition after 24 hrs by micro dilution method; format: functional; how it was run: as §1
Shigella sonnei [6] = assay: Antibacterial activity against Shigella sonnei ATCC 15305; format: functional
Escherichia coli [7] = assay: Antibacterial activity against Escherichia coli ATCC 25922; format: functional
Bacillus spizizenii = assay: Antibacterial activity against Bacillus subtilis ATCC 6633 assessed as growth inhibition after 24 hrs by micro dilution method; format: functional; settings: ATCC 6633, 24 h; how it was run: as §1
Pseudomonas aeruginosa = assay: Antibacterial activity against Pseudomonas aeruginosa ATCC […] assessed as growth inhibition after 24 hrs by micro dilution method; format: functional; how it was run: as §1
Enterococcus sp. [8] = assay: Antibacterial activity against Enterococcus sp. ATCC 6589 assessed as growth inhibition by measuring turbidity of medium at 25 to 400 ug/mL measured over 10 hrs by microplate reader analysis; format: functional, organism-based; how it was run: as §2
Enterococcus sp. [9] = assay: Antibacterial activity against Enterococcus sp. ATCC 6589; format: functional
Salmonella typhimurium [10] = assay: Antibacterial activity against Salmonella typhimurium ATCC 14028; format: functional, Salmonella enterica subsp. enterica serovar Typhimurium; how it was run: as §1
Klebsiella aerogenes = assay: Antibacterial activity against Enterobacter aerogenes ATCC 13048 assessed as growth inhibition after 24 hrs by micro dilution method; format: functional; settings: ATCC 13048, 24 h; how it was run: as §1
Morganella morganii [11] = assay: Antibacterial activity against Morganella morganii ATCC 8019; format: functional
Enterococcus sp. [12] = assay: Antibacterial activity against Enterococcus sp. ATCC 6589 assessed as growth inhibition by measuring turbidity of medium measured over 10 hrs by microplate reader analysis; format: functional, organism-based; how it was run: as §2
Enterococcus sp. [13] = assay: Antibacterial activity against Enterococcus sp. ATCC 6589 assessed as growth inhibition after 24 hrs by micro dilution method; format: functional; settings: ATCC 6589, 24 h; how it was run: as §1
Salmonella typhimurium [14] = assay: Antibacterial activity against Salmonella typhimurium ATCC 14028 assessed as growth inhibition after 24 hrs by micro dilution method; format: functional, Salmonella enterica subsp. enterica serovar Typhimurium; settings: Salmonella enterica, ATCC 14028, 24 h; how it was run: as §1
Burkholderia cepacia [15] = assay: Antibacterial activity against Burkholderia cepacia ATCC 17759; format: functional
Morganella morganii [16] = assay: Antibacterial activity against Morganella morganii ATCC 8019 assessed as growth inhibition by measuring turbidity of medium measured over 10 hrs by microplate reader analysis; format: functional, organism-based; how it was run: as §2
Morganella morganii [17] = assay: Antibacterial activity against Morganella morganii ATCC 8019 assessed as growth inhibition after 24 hrs by micro dilution method; format: functional; settings: ATCC 8019, 24 h; how it was run: as §1
Burkholderia cepacia [18] = assay: Antibacterial activity against Burkholderia cepacia ATCC 17759 assessed as growth inhibition after 24 hrs by micro dilution method; format: functional; settings: ATCC 17759, 24 h; how it was run: as §1
Enterococcus sp. [19] = assay: Antibacterial activity against Enterococcus sp. ATCC 6589 assessed as growth inhibition by measuring turbidity of medium at 6.25 to 100 ug/mL measured over 10 hrs by microplate reader analysis; format: functional, organism-based; how it was run: as §2
Enterococcus sp. [20] = assay: Antibacterial activity against Enterococcus sp. ATCC 6589 assessed as growth inhibition by measuring turbidity of medium at MIC measured over 10 hrs by microplate reader analysis; format: functional, organism-based; how it was run: as §2
Morganella morganii [21] = assay: Antibacterial activity against Morganella morganii ATCC 8019 assessed as growth inhibition by measuring turbidity of medium at >= MIC measured over 10 hrs by microplate reader analysis; format: functional, organism-based; how it was run: as §2

SMILES	MLC (Staphylococcus aureus [1]) [µg/mL]	MIC (Shigella sonnei [2]) [µg/mL]	MIC (Escherichia coli [3]) [µg/mL]	MIC (Staphylococcus aureus [5]) [µg/mL]	MLC (Shigella sonnei [6]) [µg/mL]	MLC (Escherichia coli [7]) [µg/mL]	MIC (Bacillus spizizenii) [µg/mL]	MIC (Pseudomonas aeruginosa) [µg/mL]	further results
O=C1Nc2ccccc2C(O)C1(Cc1ccccc1Cl)Cc1ccccc1Cl (stereo not given)	200 (≈ 485 µM)	12.5 (≈ 30.3 µM)	12.5 (≈ 30.3 µM)	12.5 (≈ 30.3 µM)	200 (≈ 485 µM)	200 (≈ 485 µM)	12.5 (≈ 30.3 µM)	100 (≈ 243 µM)	growth inhibition (GI) (Enterococcus sp. [4]): inactive
Cc1ccc2c(c1)C(O)C(Cc1ccccc1)(Cc1ccccc1)C(=O)N2 (stereo not given)	>200	50 (≈ 140 µM)	25 (≈ 69.9 µM)	50 (≈ 140 µM)	>200	>200	50 (≈ 140 µM)	100 (≈ 280 µM)	
CC1(C)S[C@@H]2[C@H](NC(=O)[C@H](N)c3ccccc3)C(=O)N2[C@H]1C(=O)O									growth inhibition (GI) (Enterococcus sp. [8]): Active
O=C1N(Cc2ccc(Cl)cc2)c2ccc(Cl)cc2C(O)C1(Cc1ccc(Cl)cc1)Cc1ccc(Cl)cc1 (stereo not given)	100 (≈ 175 µM)	50 (≈ 87.5 µM)	50 (≈ 87.5 µM)	50 (≈ 87.5 µM)	100 (≈ 175 µM)	>100	> 100	50 (≈ 87.5 µM)	
O=C1Nc2ccc(F)cc2C(O)C1(Cc1ccccc1)Cc1ccccc1 (stereo not given)	>200	25 (≈ 69.2 µM)	25 (≈ 69.2 µM)	50 (≈ 138 µM)	>200	>200	25 (≈ 69.2 µM)	50 (≈ 138 µM)	
COc1ccc(CC2(Cc3ccc(OC)cc3)C(=O)Nc3ccccc3C2O)cc1 (stereo not given)	200 (≈ 496 µM)	100 (≈ 248 µM)	100 (≈ 248 µM)	100 (≈ 248 µM)	>200	>200	100 (≈ 248 µM)	100 (≈ 248 µM)	
COc1ccc2c(c1)C(O)C(Cc1ccccc1)(Cc1ccccc1)C(=O)N2 (stereo not given)	>200	100 (≈ 268 µM)	100 (≈ 268 µM)	100 (≈ 268 µM)	>200	>200	50 (≈ 134 µM)	100 (≈ 268 µM)	
O=C1Nc2ccccc2C(O)C1(Cc1ccccc1)Cc1ccccc1 (stereo not given)	>200	50 (≈ 146 µM)	100 (≈ 291 µM)	50 (≈ 146 µM)	>200	>200	100 (≈ 291 µM)	100 (≈ 291 µM)	
O=C1Nc2ccccc2C(O)C1(Cc1ccc(Cl)cc1)Cc1ccc(Cl)cc1 (stereo not given)	100 (≈ 243 µM)	6.25 (≈ 15.2 µM)	1.52 (≈ 3.69 µM)	6.25 (≈ 15.2 µM)	100 (≈ 243 µM)	25 (≈ 60.6 µM)	1.56 (≈ 3.78 µM)	100 (≈ 243 µM)	
CCN1C(=O)C(Cc2ccccc2)(Cc2ccccc2)C(O)c2ccccc21 (stereo not given)	>200	200 (≈ 538 µM)	100 (≈ 269 µM)	100 (≈ 269 µM)	>200	>200	12.5 (≈ 33.6 µM)	100 (≈ 269 µM)	
O=C1N(Cc2ccccc2)c2ccccc2C(O)C1(Cc1ccccc1)Cc1ccccc1 (stereo not given)	>200	200 (≈ 461 µM)	100 (≈ 231 µM)	100 (≈ 231 µM)	>200	>200	100 (≈ 231 µM)	> 200	
CN1C(=O)C(Cc2ccccc2)(Cc2ccccc2)C(O)c2ccccc21 (stereo not given)	>200	100 (≈ 280 µM)	50 (≈ 140 µM)	100 (≈ 280 µM)	>200	>200	50 (≈ 140 µM)	100 (≈ 280 µM)	
O=C1Nc2ccc(Cl)cc2C(O)C1(Cc1ccccc1)Cc1ccccc1 (stereo not given)	>200	12.5 (≈ 33.1 µM)	12.5 (≈ 33.1 µM)	25 (≈ 66.2 µM)	>200	200 (≈ 529 µM)	12.5 (≈ 33.1 µM)	50 (≈ 132 µM)	
CCN1C(=O)C(Cc2ccc(Cl)cc2)(Cc2ccc(Cl)cc2)C(O)c2cc(Cl)ccc21 (stereo not given)	50 (≈ 105 µM)	50 (≈ 105 µM)	50 (≈ 105 µM)	6.25 (≈ 13.2 µM)	100 (≈ 211 µM)	100 (≈ 211 µM)	3.12 (≈ 6.57 µM)	50 (≈ 105 µM)	MLC (Enterococcus sp. [9]): 25 µg/mL (≈ 52.7 µM); MLC (Salmonella typhimurium [10]): 100 µg/mL (≈ 211 µM); MIC (Klebsiella aerogenes): 50 µg/mL (≈ 105 µM); MLC (Morganella morganii [11]): 12.5 µg/mL (≈ 26.3 µM); growth inhibition (GI) (Enterococcus sp. [12]): Dose-dependent effect; MIC (Enterococcus sp. [13]): 6.25 µg/mL (≈ 13.2 µM); MIC (Salmonella typhimurium [14]): 50 µg/mL (≈ 105 µM); MLC (Burkholderia cepacia [15]): 12.5 µg/mL (≈ 26.3 µM); growth inhibition (GI) (Morganella morganii [16]): Dose-dependent effect; MIC (Morganella morganii [17]): 6.25 µg/mL (≈ 13.2 µM)
CCOC(=O)CN1C(=O)C(Cc2ccccc2)(Cc2ccccc2)C(O)c2ccccc21 (stereo not given)		> 200	100 (≈ 233 µM)	> 200		>200	> 200	> 200	
COc1cccc2c1NC(=O)C(Cc1ccccc1)(Cc1ccccc1)C2O (stereo not given)	>200	100 (≈ 268 µM)	100 (≈ 268 µM)	100 (≈ 268 µM)	>200	>200	100 (≈ 268 µM)	100 (≈ 268 µM)	
C[C@H]1COc2c(N3CCN(C)CC3)c(F)cc3c(=O)c(C(=O)O)cn1c23.C[C@H]1COc2c(N3CCN(C)CC3)c(F)cc3c(=O)c(C(=O)O)cn1c23.O [LEVOFLOXACIN]	3.12	3.12	3.12	3.12	3.12	3.12	3.12	3.12	MIC (Burkholderia cepacia [18]): 0.78 µg/mL; MLC (Enterococcus sp. [9]): 0.78 µg/mL; MLC (Salmonella typhimurium [10]): 0.78 µg/mL; growth inhibition (GI) (Enterococcus sp. [19]): Active; MIC (Klebsiella aerogenes): 0.78 µg/mL; MLC (Morganella morganii [11]): 0.78 µg/mL; MIC (Enterococcus sp. [13]): 0.78 µg/mL; MIC (Salmonella typhimurium [14]): 0.78 µg/mL; MLC (Burkholderia cepacia [15]): 0.78 µg/mL; MIC (Morganella morganii [17]): 0.78 µg/mL
O=C1Nc2ccc(Cl)cc2C(O)C1(Cc1ccc(Cl)cc1)Cc1ccc(Cl)cc1 (stereo not given)	12.5 (≈ 28 µM)	3.12 (≈ 6.98 µM)	3.12 (≈ 6.98 µM)	3.12 (≈ 6.98 µM)	12.5 (≈ 28 µM)	50 (≈ 112 µM)	3.12 (≈ 6.98 µM)	50 (≈ 112 µM)	MLC (Enterococcus sp. [9]): 50 µg/mL (≈ 112 µM); MLC (Salmonella typhimurium [10]): 100 µg/mL (≈ 224 µM); growth inhibition (GI) (Enterococcus sp. [20]): Active; MIC (Klebsiella aerogenes): 50 µg/mL (≈ 112 µM); MLC (Morganella morganii [11]): 6.25 µg/mL (≈ 14 µM); MIC (Enterococcus sp. [13]): 6.25 µg/mL (≈ 14 µM); MIC (Salmonella typhimurium [14]): 50 µg/mL (≈ 112 µM); growth inhibition (GI) (Morganella morganii [21]): Active; MIC (Morganella morganii [17]): 6.25 µg/mL (≈ 14 µM)
